UHRF1 binding: UHRF1 methyl-DNA binding inhibition; Q96T88; UHRF1 binding to methylated oligo, TR-FRET; inhibition, % at 4.4 µM; 0.75% of 370,000 active; AID 687016;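 further: UHRF1 SRA domain binding a hemimethylated CpG hairpin DNA probe; 0% = median of test compound wells and 100% = reference inhibitor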
Target sequence (Q96T88 whole entry, looked up, the tested form may be a part): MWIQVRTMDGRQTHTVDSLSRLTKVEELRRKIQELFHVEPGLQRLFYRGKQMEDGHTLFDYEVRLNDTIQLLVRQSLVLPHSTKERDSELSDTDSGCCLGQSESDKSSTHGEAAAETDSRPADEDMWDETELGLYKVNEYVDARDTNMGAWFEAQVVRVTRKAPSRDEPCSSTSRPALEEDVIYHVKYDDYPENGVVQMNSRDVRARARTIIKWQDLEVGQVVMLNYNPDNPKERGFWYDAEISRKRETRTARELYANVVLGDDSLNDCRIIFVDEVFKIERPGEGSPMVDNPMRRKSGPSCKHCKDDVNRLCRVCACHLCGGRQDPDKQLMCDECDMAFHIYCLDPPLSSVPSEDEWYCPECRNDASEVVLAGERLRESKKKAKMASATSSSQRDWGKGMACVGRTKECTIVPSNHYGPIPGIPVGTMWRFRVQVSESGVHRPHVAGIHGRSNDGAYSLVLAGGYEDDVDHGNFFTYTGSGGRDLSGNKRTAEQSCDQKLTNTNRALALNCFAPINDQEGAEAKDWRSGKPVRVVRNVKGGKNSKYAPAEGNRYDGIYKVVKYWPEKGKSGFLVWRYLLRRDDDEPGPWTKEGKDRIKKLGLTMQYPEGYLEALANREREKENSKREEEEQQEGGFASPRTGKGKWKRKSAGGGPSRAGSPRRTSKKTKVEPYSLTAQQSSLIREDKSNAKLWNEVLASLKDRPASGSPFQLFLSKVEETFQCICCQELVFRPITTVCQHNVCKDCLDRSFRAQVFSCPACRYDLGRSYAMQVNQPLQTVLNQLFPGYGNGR
TDP2 absorb: blocks human TDP2 phosphodiesterase activity; recombinant TDP2, T5PNP hydrolysis, p-nitrophenol absorbance 415 nm; inhibition, % at 12.8 µM; 0.34% of 370,000 active; AID 720702;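 active means inhibition above the mean of all tested compounds plus 3 SD, set per campaign, cut at about 25% in these data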;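 further: 0% = DMSO with enzyme and 100% = buffer with substrate but no TDP2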
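Assay system: recombinant human TDP2 / Reagent: T5PNP substrate at 5 mM, a TopII-DNA adduct mimic / Measured by: epi absorbance from released p-nitrophenol / Evaluation: % inhibition relative to enzyme-containing and enzyme-free wells / Control set: enzyme-free and DMSO wells / Replicates: each compound tested once, singlicate / Schedule: enzyme reaction with compound for 2 h at 37 °C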
LEDGF integ inh: blocks HIV-1 LEDGF/p75-dependent DNA integration | TR-FRET IN-LEDGF/p75 DNA integration, Eu/Cy5 | inhibition, % at 3.7 µM | 0.64% of 370,000 active | AID 743269;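 active means inhibition above the screen-wide mean plus 3 SD, cut at about 13% in these data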;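 further: signal is the Cy5 over europium emission ratio at 671 and 618 nm; 0% = plate median of compound wells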
MBD2 DNA inh: blocks human MBD2 binding to methylated DNA; Q9UBB5; TR-FRET, MBD2 binding to methylated oligonucleotide; inhibition, % at 4.4 µM; 0.31% of 370,000 active; in the data active means inhibition above about 13%
UHRF1 DNA bind: counter-screen for MBD2 inhibitors: human UHRF1 methylated DNA binding inhibitors | AID 720530 | 25% of 1,000 active | shares compounds with MBD2 DNA inh | inhibition, % at 4.4 µM | UHRF1 binding to methylated oligonucleotide, TR-FRET;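 further: UHRF1 SRA domain binding a labeled hemimethylated CpG hairpin DNA; 0% = vehicle only and 100% = reference inhibitor with vehicle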
MBD2 DBD conf: MBD2-DBD methyl-DNA binding inhibition, TR-FRET confirmation; 26% of 1,000 active; inhibition, % at 4.4 µM; TR-FRET MBD2-DBD binding to methylated oligonucleotide; shares compounds with MBD2 DNA inh; in the data active means inhibition above about 14%
Starred values were filed as active, the others as inactive. Most compounds without a hit are left out; they make up all but 1.6% or so of the library. Unless noted, no stated cut-off is given here; in the data, active means inhibition above about 21%; inactive means the rest.

COC(=O)[C@]12C[C@H](CC(=O)NCC34CC5CC(CC(C5)C3)C4)C(=O)N(CCC3=CCCCC3)C1=C[C@H](COCc1ccccc1)O[C@@H]2C was read as UHRF1 binding 2.0, TDP2 absorb -5.2, LEDGF integ inh 2.1 and MBD2 DNA inh -1.8.
`O=c1ccc(=O)n(-c2ccccc2)[nH]1` gave UHRF1 binding -3.7, TDP2 absorb 4.3, LEDGF integ inh 1.7 and MBD2 DNA inh -2.9.
For COc1ccc(C(=O)N(CC(=O)NC(C)(C)C)c2ccc3c(c2)OCCO3)cc1OC the results were UHRF1 binding 20.1, TDP2 absorb -0.6, LEDGF integ inh 1.8, MBD2 DNA inh 16.4*, UHRF1 DNA bind 7.4 and MBD2 DBD conf 4.3.
For Cc1cc(C)n2nc(-c3ccc(F)cc3)cc2n1 the results were UHRF1 binding -1.0, TDP2 absorb 8.9, LEDGF integ inh -4.5, MBD2 DNA inh 27.9*, UHRF1 DNA bind 6.8 and MBD2 DBD conf 3.2.
Screening COC(=O)C[C@@H]1CC[C@H]2[C@@H](COc3ccc(NC(=O)Nc4ccccc4Cl)cc3C(=O)N2C)O1 returned UHRF1 binding 0.3, TDP2 absorb 4.5, LEDGF integ inh -3.6 and MBD2 DNA inh 1.4.
c1ccc(-n2nc3c(ccc4cnnc43)[nH]2)cc1 was read as UHRF1 binding 18.9, TDP2 absorb -5.3, LEDGF integ inh -0.8, MBD2 DNA inh 14.9*, UHRF1 DNA bind 4.1 and MBD2 DBD conf 4.3.
For Cc1ccc(S(=O)(=O)N2CCOCC2)cc1NC(=O)Cn1c(=O)ccn(Cc2ccccc2)c1=O the results were UHRF1 binding -2.6, TDP2 absorb 9.2, LEDGF integ inh 1.2, MBD2 DNA inh 14.4*, UHRF1 DNA bind 6.9 and MBD2 DBD conf 0.9.
Oc1ccc2ccccc2c1C=Nn1c(-c2n[nH]c3c2CCC3)n[nH]c1=S was read as UHRF1 binding -3.7, TDP2 absorb 1.3, LEDGF integ inh 0.6 and MBD2 DNA inh -7.4.
COc1cccc(NC(=O)C2(C)CCCN(C(C)C)C2)c1 (configuration not stated) was read as UHRF1 binding 0.5, TDP2 absorb 1.5, LEDGF integ inh 0.3 and MBD2 DNA inh 0.1.
CCOC(=O)c1ccccc1NS(=O)(=O)c1ccc(OCC)cc1 was read as UHRF1 binding 0.2, TDP2 absorb 0.2, LEDGF integ inh -3.4 and MBD2 DNA inh 3.6.
O=C1C=C(c2ccc(C(=O)O)cc2)C[C@@H](c2ccc3c(c2)OCO3)C1 was read as UHRF1 binding 17.0, TDP2 absorb 3.5, LEDGF integ inh 3.0, MBD2 DNA inh 15.7*, UHRF1 DNA bind 13.5 and MBD2 DBD conf 8.2.
Screening CC(C)(N[C@@H](Cc1c[nH]c2ccccc12)C(=O)NCCCc1ccccc1)C(=O)NCc1ccccc1 returned UHRF1 binding -1.7, TDP2 absorb 3.3, LEDGF integ inh 3.1 and MBD2 DNA inh 1.7.
`Cc1c[n+]([O-])n(-c2ccc(C(=O)O)cc2)n1` gave UHRF1 binding 20.6, TDP2 absorb 0.5, LEDGF integ inh -3.9, MBD2 DNA inh 15.2*, UHRF1 DNA bind 9.9 and MBD2 DBD conf 5.8.
`C[C@H]1C2CC(OC(=O)NCc3ccc(Cl)cc3)C(C2)[C@H]2CCCCN21` (some centres not stated) gave UHRF1 binding -0.2, TDP2 absorb -3.9, LEDGF integ inh 1.2 and MBD2 DNA inh -4.5.
CC1CCCCC1NC(=O)COC(=O)c1cc(=O)[nH]c2ccccc12 (configuration not stated) was read as UHRF1 binding 13.9, TDP2 absorb 1.6, LEDGF integ inh -2.6 and MBD2 DNA inh 4.5.
Screening CCOC(=O)/C(C#N)=C1/C=CN(Cc2ccccc2)C=N1 returned UHRF1 binding 1.8, TDP2 absorb -3.2, LEDGF integ inh 1.7 and MBD2 DNA inh -2.1.
Screening COc1ccc(Cc2nnc(NC(=O)CS(=O)(=O)c3ccc(C)cc3)s2)cc1OC returned UHRF1 binding -2.5, TDP2 absorb 10.9, LEDGF integ inh -0.4, MBD2 DNA inh 22.0*, UHRF1 DNA bind 8.0 and MBD2 DBD conf 0.8.
For CCOC(=O)C1=NN(C(C)=O)C2(CC(=O)N(c3cccc(C)c3)C2=O)C1 (configuration not stated) the results were UHRF1 binding -0.2, TDP2 absorb -4.4, LEDGF integ inh -1.9, MBD2 DNA inh 18.9*, UHRF1 DNA bind 7.4 and MBD2 DBD conf 4.5.
`CC(c1ccco1)N(C(=O)c1ccccc1NS(=O)(=O)c1ccc(Cl)cc1)c1ccccn1` (configuration not stated) gave UHRF1 binding 7.6, TDP2 absorb -2.8, LEDGF integ inh 2.5 and MBD2 DNA inh 1.9.
For CC(C)(C)n1nnnc1C(c1ccc(C(F)(F)F)cc1)N(Cc1ccc(F)cc1)Cc1ccco1 (configuration not stated) the results were UHRF1 binding 4.4, TDP2 absorb -10.8, LEDGF integ inh -0.3, MBD2 DNA inh 17.5*, UHRF1 DNA bind 8.8 and MBD2 DBD conf 0.6.
For CCCn1nnc(NC(=O)COc2ccc(Cl)cc2)n1 the results were UHRF1 binding 23.3*, TDP2 absorb -2.9, LEDGF integ inh 1.3, MBD2 DNA inh 14.2*, UHRF1 DNA bind 5.7 and MBD2 DBD conf 2.4.
`C=CCn1c(SCC(=O)Nc2ccc(CCCC)cc2)nnc1-c1ccc(Cl)cc1` gave UHRF1 binding -0.4, TDP2 absorb 5.3, LEDGF integ inh 1.3 and MBD2 DNA inh -3.3.
`CN(C)CCNC(=O)c1sc2cccc(F)c2c1Cl` gave UHRF1 binding -5.2, TDP2 absorb -15.4, LEDGF integ inh 5.4 and MBD2 DNA inh -8.6.
`CCOC(=O)CN1C(=O)N(c2ccc(OC)cc2)[C@H]2CC3c4ccccc4C[C@]3(C)[C@@H](C(=O)N(C)C3CCCCC3)C[C@H]21` (some centres not stated) gave UHRF1 binding -1.1, TDP2 absorb -0.3, LEDGF integ inh -0.3 and MBD2 DNA inh 0.3.
For O=S1(=O)c2c(cccc2N2CCSCC2)Oc2ccccc2CN1Cc1cn(Cc2ccc(C(F)(F)F)cc2)nn1 the results were UHRF1 binding 0.2, TDP2 absorb 4.7, LEDGF integ inh 3.3 and MBD2 DNA inh -6.5.
For CCOc1ccc(CCN2C(=O)C(=O)N([C@@H](CC(C)C)CN3CCC[C@H]3CN3C(=O)C(=O)NC[C@@H]3Cc3ccc(O)cc3)C[C@@H]2Cc2ccccc2)cc1 the results were UHRF1 binding 1.3, TDP2 absorb -11.5, LEDGF integ inh 2.4 and MBD2 DNA inh -8.0.
